The source made the active and inactive calls.
Tests used:
[1] = Growth inhibition of patient derived CLL cells after 48 hrs by annexin V-FITC staining based flow cytometric analysis; assay type: functional; settings: Homo sapiens, CLL-CII
Procedure, shortened: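 Freshly isolated primary CLL cells (10⁶/mL) in RPMI with 10% foetal calf serum, L-glutamine, penicillin and streptomycin, 37 °C, 5% CO₂, exposed to inhibitor for 48 h. Cells labelled with CD19-APC and annexin V-FITC; apoptosis quantified by flow cytometry in CD19+ cells. LD50 is the concentration killing 50% of CLL cells.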

CDK9/cyclin T1 = CDK9/cyclin T1 (Homo sapiens, UniProt P50750); assay: Inhibition of recombinant human full length CDK9/Cyclin T1 using KTFCGTPEYLAPEVRREPRILSEEEQEMFRDFDYIADWC as substrate incubated for 40 mins in presence of [gamma-33P]-ATP by scintillation counting method; assay type: protein-complex assay
CDK9/cyclin T1, sequence (O60563 whole entry): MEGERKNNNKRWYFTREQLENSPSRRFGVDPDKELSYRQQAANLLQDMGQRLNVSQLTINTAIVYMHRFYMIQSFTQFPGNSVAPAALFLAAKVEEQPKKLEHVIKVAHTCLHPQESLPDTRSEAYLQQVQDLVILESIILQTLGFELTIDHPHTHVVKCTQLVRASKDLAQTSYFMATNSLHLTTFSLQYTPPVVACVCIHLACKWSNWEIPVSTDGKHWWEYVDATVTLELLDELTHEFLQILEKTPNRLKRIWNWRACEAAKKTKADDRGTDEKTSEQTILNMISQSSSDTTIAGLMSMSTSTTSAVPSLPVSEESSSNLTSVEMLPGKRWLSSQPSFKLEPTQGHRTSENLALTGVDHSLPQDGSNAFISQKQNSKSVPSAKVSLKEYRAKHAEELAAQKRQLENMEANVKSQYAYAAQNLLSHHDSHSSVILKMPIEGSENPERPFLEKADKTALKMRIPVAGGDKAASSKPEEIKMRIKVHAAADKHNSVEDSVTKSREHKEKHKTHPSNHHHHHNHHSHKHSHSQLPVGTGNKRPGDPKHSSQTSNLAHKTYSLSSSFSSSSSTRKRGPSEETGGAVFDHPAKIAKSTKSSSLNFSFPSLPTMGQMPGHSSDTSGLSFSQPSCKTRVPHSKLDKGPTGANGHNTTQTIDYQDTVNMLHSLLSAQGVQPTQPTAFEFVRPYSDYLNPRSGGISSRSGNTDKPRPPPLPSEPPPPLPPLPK
CDK9/cyclin T1, sequence (P50750 whole entry): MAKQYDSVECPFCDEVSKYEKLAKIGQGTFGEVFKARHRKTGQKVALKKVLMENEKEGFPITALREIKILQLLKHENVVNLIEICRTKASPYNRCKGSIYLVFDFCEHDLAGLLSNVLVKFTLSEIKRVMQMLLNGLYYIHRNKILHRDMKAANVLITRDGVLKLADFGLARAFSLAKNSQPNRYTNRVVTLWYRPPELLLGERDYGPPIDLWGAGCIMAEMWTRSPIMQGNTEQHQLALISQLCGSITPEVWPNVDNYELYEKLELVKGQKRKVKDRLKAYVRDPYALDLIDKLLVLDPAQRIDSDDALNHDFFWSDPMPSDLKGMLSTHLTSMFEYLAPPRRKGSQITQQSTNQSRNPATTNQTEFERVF
Procedure, shortened: (§1)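 Radiometric kinase assay with ATP at each kinase's Km(app). IC50 values come from 10-point dose-response curves, and apparent Ki is calculated from IC50 and the kinase's Km(ATP).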

[2] = biological target: Vascular endothelial growth factor receptor 2 (Homo sapiens) (UniProt P35968); assay: Inhibition of recombinant human KDR 790 to end residues ) using myelin basic protein as substrate incubated for 40 mins by scintillation counting method
Vascular endothelial growth factor receptor 2 (Homo sapiens), sequence (P35968 whole entry): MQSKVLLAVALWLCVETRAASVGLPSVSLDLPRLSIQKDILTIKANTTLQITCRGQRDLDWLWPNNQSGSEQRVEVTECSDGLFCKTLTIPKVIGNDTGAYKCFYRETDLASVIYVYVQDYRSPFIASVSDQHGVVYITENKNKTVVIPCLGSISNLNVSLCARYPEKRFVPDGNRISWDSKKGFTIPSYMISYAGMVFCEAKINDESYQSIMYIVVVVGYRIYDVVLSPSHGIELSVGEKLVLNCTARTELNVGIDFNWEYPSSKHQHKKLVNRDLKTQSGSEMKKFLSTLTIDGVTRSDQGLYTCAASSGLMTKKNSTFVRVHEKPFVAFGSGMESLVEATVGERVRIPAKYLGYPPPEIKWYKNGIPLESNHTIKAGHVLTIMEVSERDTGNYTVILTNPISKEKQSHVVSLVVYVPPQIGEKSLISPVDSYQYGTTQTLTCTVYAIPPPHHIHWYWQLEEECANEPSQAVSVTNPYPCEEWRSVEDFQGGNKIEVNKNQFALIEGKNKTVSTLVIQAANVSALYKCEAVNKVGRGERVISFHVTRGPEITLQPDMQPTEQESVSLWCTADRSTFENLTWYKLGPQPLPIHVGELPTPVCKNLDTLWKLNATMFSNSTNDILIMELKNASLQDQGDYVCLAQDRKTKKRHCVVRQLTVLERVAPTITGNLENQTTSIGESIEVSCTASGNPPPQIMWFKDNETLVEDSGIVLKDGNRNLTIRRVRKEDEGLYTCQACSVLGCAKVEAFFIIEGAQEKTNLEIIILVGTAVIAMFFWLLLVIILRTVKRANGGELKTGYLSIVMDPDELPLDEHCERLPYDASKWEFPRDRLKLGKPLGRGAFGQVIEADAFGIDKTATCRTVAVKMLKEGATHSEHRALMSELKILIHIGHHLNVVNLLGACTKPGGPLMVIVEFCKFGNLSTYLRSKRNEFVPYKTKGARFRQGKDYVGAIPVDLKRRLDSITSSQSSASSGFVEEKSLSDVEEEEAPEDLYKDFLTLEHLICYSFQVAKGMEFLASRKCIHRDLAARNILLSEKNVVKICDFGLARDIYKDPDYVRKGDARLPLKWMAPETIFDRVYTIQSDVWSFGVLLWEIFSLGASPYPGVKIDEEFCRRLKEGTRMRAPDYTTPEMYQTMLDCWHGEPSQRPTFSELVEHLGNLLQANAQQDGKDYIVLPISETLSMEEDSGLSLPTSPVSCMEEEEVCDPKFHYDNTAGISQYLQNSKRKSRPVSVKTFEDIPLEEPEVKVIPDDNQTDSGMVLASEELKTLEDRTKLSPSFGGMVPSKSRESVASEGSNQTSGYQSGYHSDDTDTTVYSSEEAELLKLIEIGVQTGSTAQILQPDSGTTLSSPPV
Procedure, shortened: (§2)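 The 60-kinase diversity panel was run as a radiometric assay with ATP at each kinase's Km(app). Compound was tested at one fixed concentration across all kinases.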

CDK2/Cyclin A2 = CDK2/Cyclin A2 (Homo sapiens, UniProt P24941); assay: Inhibition of recombinant human full length CDK2/Cyclin A using histone H1 as substrate incubated for 40 mins in presence of [gamma-33P]-ATP by scintillation counting method; assay type: protein-complex assay
Homo sapiens [3] = species: Homo sapiens; assay: Selectivity index, ratio of Ki for inhibition of recombinant human full length CDK2/Cyclin A to Ki for inhibition of recombinant human full length CDK9/Cyclin T1
Procedure, shortened: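 Ratio of apparent Ki values for the two CDK/cyclin complexes. Each Ki is derived from an IC50 (10-point radiometric dose-response, ATP at Km(app)) using the kinase's Km(ATP). The selectivity index is defined as Ki(CDK2)/Ki(CDK9).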

MCF7 = assay: Growth inhibition of human MCF7 cells after 48 hrs by MTT assay; assay type: functional
[4] = biological target: Cyclin-dependent kinase 1/cyclin B1 (Homo sapiens, UniProt P06493); assay: Inhibition of recombinant human full length CDK1/Cyclin B using histone H1 as substrate incubated for 40 mins in presence of [gamma-33P]-ATP by scintillation counting method; assay type: protein-complex assay; procedure, shortened: as §1
Cyclin-dependent kinase 1/cyclin B1, sequence (P06493 whole entry): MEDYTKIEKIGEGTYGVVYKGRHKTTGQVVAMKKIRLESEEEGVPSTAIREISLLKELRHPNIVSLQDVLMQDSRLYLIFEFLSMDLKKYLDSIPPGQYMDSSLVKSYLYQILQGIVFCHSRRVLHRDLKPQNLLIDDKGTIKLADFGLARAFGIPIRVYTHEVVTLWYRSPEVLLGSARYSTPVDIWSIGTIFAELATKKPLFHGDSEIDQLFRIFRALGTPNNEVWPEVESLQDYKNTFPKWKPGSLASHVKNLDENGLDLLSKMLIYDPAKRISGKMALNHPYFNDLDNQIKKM
Cyclin-dependent kinase 1/cyclin B1, sequence (P14635 whole entry, further chain): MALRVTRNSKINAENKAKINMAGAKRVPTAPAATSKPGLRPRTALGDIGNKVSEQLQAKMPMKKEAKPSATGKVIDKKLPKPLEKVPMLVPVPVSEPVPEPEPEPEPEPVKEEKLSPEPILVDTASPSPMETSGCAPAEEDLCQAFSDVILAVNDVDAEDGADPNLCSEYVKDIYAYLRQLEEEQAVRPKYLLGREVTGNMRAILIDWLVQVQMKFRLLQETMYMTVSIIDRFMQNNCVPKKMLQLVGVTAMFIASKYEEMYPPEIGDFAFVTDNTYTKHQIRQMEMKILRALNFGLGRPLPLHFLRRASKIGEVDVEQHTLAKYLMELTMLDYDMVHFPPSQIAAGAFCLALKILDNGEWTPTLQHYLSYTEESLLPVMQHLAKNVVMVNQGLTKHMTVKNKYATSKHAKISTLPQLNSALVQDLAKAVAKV

Homo sapiens [5] = species: Homo sapiens; assay: Selectivity index, ratio of Ki for inhibition of recombinant human full length […]
[6] = biological target: Mitogen-activated protein kinase kinase kinase 9 (Homo sapiens) (UniProt P80192); assay: Inhibition of recombinant human full length MLK1 (134 to 414 residues)using casein as substrate incubated for 40 mins by scintillation counting method; procedure, shortened: as §2
Mitogen-activated protein kinase kinase kinase 9 (Homo sapiens), sequence (P80192 whole entry, looked up, the tested form may be a part): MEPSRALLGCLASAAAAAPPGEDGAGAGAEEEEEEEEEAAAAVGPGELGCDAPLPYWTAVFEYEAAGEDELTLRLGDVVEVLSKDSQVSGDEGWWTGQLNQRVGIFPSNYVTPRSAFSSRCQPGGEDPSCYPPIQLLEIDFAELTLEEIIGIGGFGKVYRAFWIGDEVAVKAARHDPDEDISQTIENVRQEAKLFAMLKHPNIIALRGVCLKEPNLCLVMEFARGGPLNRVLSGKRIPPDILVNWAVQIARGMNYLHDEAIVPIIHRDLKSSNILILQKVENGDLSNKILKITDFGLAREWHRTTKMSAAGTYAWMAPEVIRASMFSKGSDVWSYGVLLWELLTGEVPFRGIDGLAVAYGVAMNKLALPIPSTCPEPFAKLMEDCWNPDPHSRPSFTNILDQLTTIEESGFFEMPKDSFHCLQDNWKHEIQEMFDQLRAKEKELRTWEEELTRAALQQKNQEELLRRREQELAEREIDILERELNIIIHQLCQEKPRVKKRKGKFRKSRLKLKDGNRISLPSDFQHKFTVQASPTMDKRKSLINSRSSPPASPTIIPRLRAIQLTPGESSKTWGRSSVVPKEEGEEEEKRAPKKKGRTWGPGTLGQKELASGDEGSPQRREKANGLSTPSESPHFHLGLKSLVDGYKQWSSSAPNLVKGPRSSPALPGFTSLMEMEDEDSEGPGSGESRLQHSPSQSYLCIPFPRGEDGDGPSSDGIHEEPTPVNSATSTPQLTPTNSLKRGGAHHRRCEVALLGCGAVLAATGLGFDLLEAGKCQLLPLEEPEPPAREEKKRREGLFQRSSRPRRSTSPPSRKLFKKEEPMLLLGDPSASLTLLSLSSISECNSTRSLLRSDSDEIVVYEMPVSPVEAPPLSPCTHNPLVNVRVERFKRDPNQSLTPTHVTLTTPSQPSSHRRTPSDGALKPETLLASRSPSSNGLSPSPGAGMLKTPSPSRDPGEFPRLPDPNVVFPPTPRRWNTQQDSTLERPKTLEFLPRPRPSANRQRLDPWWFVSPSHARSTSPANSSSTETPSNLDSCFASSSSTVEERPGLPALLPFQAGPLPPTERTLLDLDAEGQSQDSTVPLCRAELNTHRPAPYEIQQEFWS

HT-29 = assay: Growth inhibition of human HT-29 cells after 48 hrs by MTT assay; assay type: functional
MDA-MB-468 = assay: Growth inhibition of human MDA-MB-468 cells after 48 hrs by MTT assay; assay type: functional
A2780 [7] = assay: Growth inhibition of human A2780 cells after 48 hrs by MTT assay; assay type: functional
A2780 [8] = assay: Induction of apoptosis in human A2780 cells assessed as necrotic cells at 0.5 uM after 24 hrs by Annexin V-FITC/PI staining based flow cytometric analysis (reference value: 3.6%); assay type: functional
Procedure, shortened: (§3)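 A2780 cells cultured 24 h in medium alone or with varying inhibitor concentrations, then stained with FITC-annexin V/PI per kit protocol and analysed by flow cytometry. Run in triplicate and repeated at least twice; significance by one-way ANOVA, p < 0.01.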

A2780 [9] = assay: Induction of apoptosis in human A2780 cells assessed as viable cells at 1 uM after 24 hrs by Annexin V-FITC/PI staining based flow cytometric analysis (reference value: 92%); assay type: functional; settings: read-out: Activity; procedure, shortened: as §3
A2780 [10] = assay: Induction of apoptosis in human A2780 cells assessed as late apoptotic cells at 2 uM after 24 hrs by Annexin V-FITC/PI staining based flow cytometric analysis (reference value: 2.8%); assay type: functional; procedure, shortened: as §3
A2780 [11] = assay: Induction of apoptosis in human A2780 cells assessed as necrotic cells at 5 uM after 24 hrs by Annexin V-FITC/PI staining based flow cytometric analysis (reference value: 3.6%); assay type: functional; procedure, shortened: as §3
A2780 [12] = assay: Induction of cell cycle arrest in human A2780 cells assessed as accumulation at G2/M phase at 1 uM after 24 hrs by propidium iodide staining based flow cytometric analysis (reference value: 21.6%); assay type: functional
Procedure, shortened: (§4)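 4 × 10⁵ A2780 cells cultured 24 h in medium alone or with varying inhibitor concentrations, harvested into hypotonic fluorochrome solution (0.1% sodium citrate, 0.1% Triton X-100, propidium iodide, 100 ug/ml RNase A), and DNA content analysed by flow cytometry. Representative of three independent experiments.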

A2780 [13] = assay: Induction of cell cycle arrest in human A2780 cells assessed as accumulation at pre-G1 phase at 2 uM after 24 hrs by propidium iodide staining based flow cytometric analysis (reference value: 1.2%); assay type: functional
A2780 [14] = assay: Induction of cell cycle arrest in human A2780 cells assessed as accumulation at G1/G0 phase at 2 uM after 24 hrs by propidium iodide staining based flow cytometric analysis (reference value: 56.7%); assay type: functional; procedure, shortened: as §4
A2780 [15] = assay: Induction of cell cycle arrest in human A2780 cells assessed as accumulation at G2/M phase at 2 uM after 24 hrs by propidium iodide staining based flow cytometric analysis (reference value: 21.6%); assay type: functional; procedure, shortened: as §4
A2780 [16] = assay: Induction of cell cycle arrest in human A2780 cells assessed as accumulation at S phase at 5 uM after 24 hrs by propidium iodide staining based flow cytometric analysis (reference value: 20%); assay type: functional; procedure, shortened: as §4
A2780 [17] = assay: Induction of cell cycle arrest in human A2780 cells assessed as accumulation at G2/M phase at 5 uM after 24 hrs by propidium iodide staining based flow cytometric analysis (reference value: 21.6%); assay type: functional; procedure, shortened: as §4
[18] = biological target: Cyclin-dependent kinase 9 (Homo sapiens) (UniProt P50750); assay: Inhibition of CDK9 in human A2780 cells assessed as reduction in RNAP2 phosphorylation at ser5 residues after 24 hrs by Western blot analysis; assay type: cell-based; settings: dose 0.5-5 µM
Cyclin-dependent kinase 9 (Homo sapiens), sequence (P50750 whole entry): as the sequence (P50750 whole entry) above

A2780 [19] = assay: Induction of apoptosis in human A2780 cells assessed as increase in p53 protein expression at 0.5 to 5 uM after 24 hrs by Western blot analysis; assay type: functional, cell-based; settings: dose 0.5-5 µM
Procedure, shortened: (§5)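 A2780 cells treated for 24 h over a concentration series, then lysates analysed by Western blotting.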

A2780 [20] = assay: Induction of apoptosis in human A2780 cells assessed as increase in p21 protein expression at 0.5 to 5 uM after 24 hrs by Western blot analysis; assay type: functional, cell-based; settings: dose 0.5-5 µM; procedure, shortened: as §5
HCT-116 [21] = assay: Induction of apoptosis in human HCT-116 cells assessed as reduction in Mcl-1 protein expression at 5 uM after 6 to 12 hrs by Western blot analysis; assay type: functional, cell-based; settings: time 6-12 hrs
HCT-116 [22] = assay: Induction of apoptosis in human HCT-116 cells assessed as increase in p53 protein expression at 0.5 to 5 uM after 24 hrs by Western blot analysis; assay type: functional, cell-based; settings: dose 0.5-5 µM
HCT-116 [23] = assay: Induction of apoptosis in human HCT-116 cells assessed as increase in p21 protein expression at 0.5 to 5 uM after 24 hrs by Western blot analysis; assay type: functional, cell-based; settings: dose 0.5-5 µM

- Ki (CDK9/cyclin T1): 0.01 µM
- inhibition [2]: Active
- Ki (CDK2/Cyclin A2): 1.25 µM
- Ratio Ki (Homo sapiens [3]): 125
- GI50 (MCF7): 1.34 µM
- Ki [4]: 1.17 µM
- Ratio Ki (Homo sapiens [5]): 100
- inhibition [6]: Active
- GI50 (HT-29): 2.1 µM
- GI50 (MDA-MB-468): 1.46 µM
- GI50 (A2780 [7]): 0.64 µM
- inhibition [18]: Dose-Dependent Effect
Compound: CNc1nc(C)c(-c2nc(Nc3cccc(N4CCN5CCC4CC5)c3)ncc2C)s1
- GI50 [1]: 1.5 µM
- Activity (A2780 [8]): 1.9%
- viability at 1 µM (A2780 [9]): 74.4%
- Activity (A2780 [10]): 15.5%
- Activity (A2780 [11]): 5.6%
- Activity (A2780 [12]): 34.2%
- Activity (A2780 [13]): 8.3%
- Activity (A2780 [14]): 24.3%
- Activity (A2780 [15]): 56.5%
- Activity (A2780 [16]): 10.8%
- Activity (A2780 [17]): 23.5%
- Activity (A2780 [19]): Active
- Activity (A2780 [20]): Active
- Activity (HCT-116 [21]): Active
- Activity (HCT-116 [22]): Active
- Activity (HCT-116 [23]): Active

Reference: ChEMBL document CHEMBL4819032, “Structure-based design of highly selective 2,4,5-trisubstituted pyrimidine CDK9 inhibitors as anti-cancer agents” (Eur J Med Chem, 2021)
